This is a sample that favours compounds with a hit; in the whole collection about 3.1% have one here.
ATG4B inh = inhibitors of human ATG4B cysteine protease | inhibition, % at 8.33 µM | ATG4B cleavage of LC3-PLA2, NBD-HPC fluorescence, 1 h | Q9Y4P1 | 340,000 compounds, 0.51% hits; in the data active = inhibition above about 40%
MBD2 inh = MBD2-methylated oligo binding inhibition; inhibition, % at 4.4 µM; Q9UBB5; TR-FRET, MBD2 binding to methylated oligonucleotide; 370,000 compounds, 0.31% hits; in the data active = inhibition above about 13%
rCAG binder = r(CAG) repeat RNA binding; inhibition, % at 3 µM; AID 651821; 370,000 compounds, 1.3% hits; TO-PRO-1 dye displacement fluorescence;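 active = inhibition above the plate cutoff, the mean of all test compounds on that plate plus 3 SD, cut at about 35% in these data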;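 note: 0% = DMSO alone and 100% = 100 µM mitoxantrone as full dye displacement; higher means more dye released from RNA so lower well fluorescence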
CSN deneddyl inh = blocks human CSN-mediated cullin deneddylation. inhibition, % at 12.5 µM. 360,000 compounds, 0.38% hits. Purified CSN, SCF-Nedd8-OG deneddylation, fluorescence polarization. Q92905;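 active = pattern-corrected inhibition above about 35%, with an unprinted fluorescence ratio check between 0.5 and 1.5, limit read from the data, passing the limit was not always enough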;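 note: 0% = enzyme with substrate and 100% = substrate without enzyme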
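Material: human Csn5 produced in HEK293T cells; Input: enzyme 0.24 nM; Reagent: SCFSkp2-Nedd8OG substrate at 10 nM final; Dosing: 12.5 µM compound; Incubation: 90 min reaction at room temperature; Detection: fluorescence polarization of the substrate; Evaluation: % inhibition of substrate cleavage by Csn5; Control set: substrate-only high control, full reaction low control.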
LEDGF integ inh = blocks HIV-1 LEDGF/p75-dependent DNA integration. TR-FRET IN-LEDGF/p75 DNA integration, Eu/Cy5. inhibition, % at 3.7 µM. 370,000 compounds, 0.64% hits;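 active = inhibition above the screen-wide mean plus 3 SD, cut at about 13% in these data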;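 note: signal is the Cy5 over europium emission ratio at 671 and 618 nm; 0% = plate median of compound wells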
UHRF1 MBD2 ctr = blocks human UHRF1 binding to methylated DNA. Q96T88. UHRF1 binding to methylated oligo, TR-FRET. inhibition, % at 4.4 µM. 370,000 compounds, 0.75% hits. AID 687016; in the data active = inhibition above about 21%;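 note: UHRF1 SRA domain binding a hemimethylated CpG hairpin DNA probe; 0% = median of test compound wells and 100% = reference inhibitor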
CSN deneddyl val = Csn5 (human) deneddylation inhibition, single-concentration validation. AID 720654. 540 compounds, 62% hits. shares compounds with CSN deneddyl inh. Csn5 deneddylation of SCF-Nedd8OG, fluorescence polarization, 90 min. inhibition, % at 16.6 µM; in the data active = inhibition above about 50%;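 note: 0% = DMSO with enzyme and 100% = no enzyme wells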
MMP-2 counter = blocks human MMP-2 in a CSN deneddylation counter-screen | shares compounds with CSN deneddyl inh | recombinant MMP-2, FRET substrate fluorescence, 60 min | inhibition, % at 16.6 µM | 540 compounds, 33% hits;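 active = corrected plate-normalized z-score of 5 or more, or -5 or less, or inhibition of 15% or more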;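 note: plate controls were DMSO wells with enzyme for no effect and buffer wells lacking MMP-2 for full effect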
Target sequence (P08253 whole entry, looked up): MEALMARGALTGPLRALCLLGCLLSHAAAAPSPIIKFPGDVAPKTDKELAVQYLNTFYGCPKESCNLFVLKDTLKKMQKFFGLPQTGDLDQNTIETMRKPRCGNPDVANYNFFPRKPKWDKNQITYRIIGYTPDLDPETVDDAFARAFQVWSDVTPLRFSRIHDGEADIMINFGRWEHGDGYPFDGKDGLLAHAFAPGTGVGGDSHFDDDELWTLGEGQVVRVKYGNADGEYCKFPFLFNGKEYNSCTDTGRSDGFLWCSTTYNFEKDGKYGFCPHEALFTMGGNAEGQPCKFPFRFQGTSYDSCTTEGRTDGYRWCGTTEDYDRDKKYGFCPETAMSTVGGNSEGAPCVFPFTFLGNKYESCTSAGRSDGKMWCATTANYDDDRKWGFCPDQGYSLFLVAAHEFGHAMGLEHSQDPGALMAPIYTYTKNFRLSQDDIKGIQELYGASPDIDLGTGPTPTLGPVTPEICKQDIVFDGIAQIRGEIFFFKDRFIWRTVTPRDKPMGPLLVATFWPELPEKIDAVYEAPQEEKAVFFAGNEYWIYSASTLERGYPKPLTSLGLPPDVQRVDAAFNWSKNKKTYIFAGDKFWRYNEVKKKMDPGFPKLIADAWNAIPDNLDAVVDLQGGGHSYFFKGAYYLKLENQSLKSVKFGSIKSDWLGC
Thrombin cntr = thrombin (bovine) inhibition, counter-screen for CSN hits; shares compounds with CSN deneddyl inh; 540 compounds, 49% hits; bovine thrombin cleavage of Ub4-pepOG, fluorescence polarization; AID 720656; inhibition, % at 16.6 µM;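 active = inhibition at or above a set limit, with a fluorescence interference ratio between 0.5 and a set maximum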
Active calls of the source: *; · = no result given; + = active, no number.

SMILES | ATG4B inh | MBD2 inh | rCAG binder | CSN deneddyl inh | LEDGF integ inh | UHRF1 MBD2 ctr | CSN deneddyl val | MMP-2 counter | Thrombin cntr
O=C1CCCC2=C1C1(CCCC1)N=C(Nc1nc3cc(Br)ccc3o1)N2 | · | 0 | · | · | -2 | -2 | · | · | ·
COC(=O)c1cc2c(=O)c3ccccc3oc2nc1/C=C/N(C)C | 2 | 9 | 25 | 77* | 10 | 6 | 95* | -2 | 28*
Cc1ccc(C)c(S(=O)(=O)Nc2ccc3oc(C)c(C(=O)O)c3c2)c1 | 5 | 2 | 29 | 40* | 9 | 24* | 53 | 12 | 7
Cc1ccc(CN2CCCCC(NC(=O)c3cccc([N+](=O)[O-])c3)C2=O)cc1 (stereo unspecified) | · | -3 | 4 | · | 0 | -1 | · | · | ·
CCn1c(=O)n2n(c1=O)[C@H]1C[N+](Cc3ccc4c(c3)OCO4)=C(N)NC1=C(C)C2 | · | 1 | · | · | 0 | 4 | · | · | ·
COc1ccc(Cl)cc1Nc1nc(NCCO)nc(N2CCCCC2)n1 | -21 | -4 | 6 | 5 | -1 | -7 | · | · | ·
COc1ccccc1N=C1NC(=O)/C(=C/c2ccc(N(C)C)cc2)S1 | -4 | -2 | 12 | 41* | -9 | -10 | 153* | -25* | 21*
Cc1c(Br)c(=O)oc2c(Br)c(O)c(O)cc12 | 16 | 10 | 18 | 40* | -3 | 31* | · | 11 | 29*
Cc1cccc(NC(=O)c2cccc(NS(=O)(=O)c3ccc(Cl)cc3)c2)c1 | -6 | · | · | -1 | · | · | · | · | ·
COc1ccc(N=C2NC(=O)/C(=C/c3ccc(O)c(OC)c3)S2)cc1 | -10 | -2 | 20 | 37* | -1 | 0 | 64* | 0 | 35*
COc1cc(/C=C2\SC(c3ccc(C)cc3)=NC2=O)ccc1O | -21 | -2 | 26 | 72* | 5 | -2 | -11 | 0 | 50*
O=C1/C(=C\c2ccco2)CCC/C1=C\c1ccco1 | 24 | 19* | 18 | 39* | 71* | 56* | 66* | 6 | 53*
C=CCn1c(O)c(N=Nc2ccccc2O)c2ccccc21 | 9 | -7 | 19 | 47* | 0 | -3 | + | -6 | 33*
CN(C)c1ccc(/C=C/C(=O)c2cc(Cl)ccc2O)cc1 | -4 | -1 | -1 | 71* | 3 | -2 | 68* | -18 | 42*
Cc1cc(OC(C)CCN2CCC(C(O)(c3ccccc3)c3ccccc3)CC2)ccc1Br (stereo unspecified) | · | -6 | 6 | · | 0 | -2 | · | · | ·
Cn1cccc1C(=O)N1CCN(S(=O)(=O)c2cccs2)CC1 | · | 3 | 4 | · | 2 | 2 | · | · | ·
O=C(O)c1ccc(N/N=C/C=C/c2ccc([N+](=O)[O-])o2)cc1 | 1 | -16 | 12 | 45* | 9 | 0 | 43 | 6 | 14
CC[C@H](CCCCCCCn1ccc2ccccc21)CCC(=O)N(c1ccccc1)c1ccccc1 | · | 0 | 9 | · | 0 | 0 | · | · | ·
Cc1ccc(/C=C/c2ccc(N(C)C)cc2)[n+](C)c1 | 6 | -28 | -107 | 47* | -11 | -48 | 40* | -92* | 68*
CCN(CC)S(=O)(=O)c1cccc(C(=O)N/N=C(\C)c2ccc(O)cc2O)c1 | -10 | 3 | 21 | 37* | -5 | -2 | 92* | -27* | 79*
CN(C)c1ccc(/C=C/c2cc[n+](C)cc2)cc1 | 4 | -22 | -47 | 51* | -5 | -52 | 55* | -34* | 58*
COCCCN1C(=O)[C@H](CC(=O)NCc2ccccc2)[C@]2(C(=O)OC)CCCCC=C12 | · | -2 | 2 | · | 8 | 3 | · | · | ·
Cc1cccc(NC(=S)Nc2cccc(C)n2)n1 | 1 | 2 | -4 | 0 | 6 | -3 | · | · | ·
O=c1oc(-c2cccs2)nc2sc3c(c12)CCC3 | -5 | 1 | 0 | 2 | 0 | -4 | · | · | ·
CC1(C)CC[C@]2(C(=O)n3ccnc3)CC[C@]3(C)[C@H](C(=O)C=C4[C@@]5(C)C=C(C#N)C(=O)C(C)(C)[C@@H]5CC[C@]43C)[C@@H]2C1 | 9 | 0 | 53* | 39* | 0 | -1 | 56* | 0 | 8
SMILES | ATG4B inh | MBD2 inh | rCAG binder | CSN deneddyl inh | LEDGF integ inh | UHRF1 MBD2 ctr | CSN deneddyl val | MMP-2 counter | Thrombin cntr
Cn1c(=O)[nH]c(=O)c2c1nc(N(CCO)Cc1ccccc1)n2CCCc1ccccc1 | -1 | 4 | -1 | -1 | 4 | 1 | · | · | ·
O=C(N/N=C/c1c(O)ccc2ccccc12)c1cccc(C(F)(F)F)c1 | 8 | -3 | 12 | 69* | -5 | -1 | 63* | -25* | 49*
Cc1[nH]ccc(=O)c1OCc1ccccc1 | -2 | 2 | 4 | 1 | 1 | 0 | · | · | ·
COc1ccc(Br)cc1/C=N/Nc1cccc(C(=O)O)c1 | 1 | 2 | 22 | 1 | 4 | 2 | · | · | ·
COC(=O)[C@]12C[C@H](CC(=O)N3CCN(C(=O)c4ccco4)CC3)C(=O)N(Cc3cccc4ccccc34)C1=C[C@H](C(C)C)O[C@@H]2C1CC1 | · | -5 | 8 | · | 3 | -4 | · | · | ·
O=C1N/C(=C/c2cccn2-c2ccc(F)cc2)C(=O)N1Cc1ccccc1 | 12 | -2 | 9 | 1 | 3 | -7 | · | · | ·
CC1=C(C(=O)N(C)C)CC(CC(=O)NC2CC2)C(=O)N1CCC1=CCCCC1 (stereo unspecified) | · | 4 | 1 | -7 | 4 | 0 | · | · | ·
CC(C)C(=O)N[C@H]1CCC2C3CC=C4C[C@@H](O)CC[C@]4(C)C3CC[C@@]21C (stereo partly specified) | -3 | -1 | -1 | 1 | -4 | 2 | · | · | ·
O=C1/C(=C/c2cccs2)CCC/C1=C\c1cccs1 | 6 | 1 | 19 | 43* | 20* | 9 | 92* | -4 | 5

From PubChem BioAssay
